Experimental data reported in ChEMBL document CHEMBL1147924, “One pot synthesis of pyrimidine and bispyrimidine derivatives and their evaluation for anti-inflammatory and analgesic activities” (2007).

How the values were obtained:
Type in all cases: functional
[1] = tested on: Rattus norvegicus; assay: Antiinflammatory activity against carrageenan-induced paw oedema in Albino rat at 50 mg/kg, po after 3 hrs
Summary of the method: (§1)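 Oral dosing. Paw volume was read by plethysmometer immediately after and 3 h after the irritant injection, and the volume difference was taken as oedema. Percent inhibition of oedema was calculated for treated groups against the control group, with a standard-drug group included.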

[2] = tested on: Mus musculus; assay: Analgesic activity against phenylquinone-induced in Swiss mouse assessed as effect on writhings at 50 mg/kg, po after 20 mins
Summary of the method: (§2)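 Female Swiss mice (15–20 g) screened the day before by intraperitoneal 0.2 cm³ of 0.02% aqueous phenylquinone, with writhes counted over 20 min. Mice with more than 10 writhes were used next day in groups of five. They were given the oral dose (25, 50 or 100 mg/kg) 15 min before the phenylquinone challenge, and writhing was recorded.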

[3] = tested on: Mus musculus; assay: Analgesic activity against phenylquinone-induced in Swiss mouse assessed as effect on writhings at 100 mg/kg, po after 20 mins; summary of the method: as §2
[4] = tested on: Rattus norvegicus; assay: Antiinflammatory activity against carrageenan-induced paw oedema in Albino rat at 100 mg/kg, po after 3 hrs; summary of the method: as §1
[5] = tested on: Mus musculus; assay: Analgesic activity against phenylquinone-induced in Swiss mouse assessed as effect on writhings at 75 mg/kg, po after 20 mins
[6] = tested on: Mus musculus; assay: Analgesic activity against phenylquinone-induced in Swiss mouse assessed as effect on writhings at 25 mg/kg, po after 20 mins; summary of the method: as §2

| Structure (SMILES) | Activity [1] [%] | Activity [2] [%] | Activity [3] [%] | Activity [4] [%] | Activity [5] [%] | Activity [6] [%] |
| --- | --- | --- | --- | --- | --- | --- |
| CC1(C)CC(C)(O)N(Cc2ccco2)C(=S)N1 (stereo not given) | 10.3 | 15 | – | – | – | – |
| CC1(C)CC(C)(O)N(CCCN2CCCC2=O)C(=S)N1 (stereo not given) | – | – | 34 | 40.3 | – | – |
| CC1=CC(C)(C)NC(=S)N1c1ccccc1C#N | – | 0 | 25 | 0 | – | – |
| CC1=CC(C)(C)NC(=S)N1CCCC1OCC2(CO1)COC(CCCN1C(=S)NC(C)(C)C=C1C)OC2 (stereo not given) | – | 25 | 75 | 31.8 | – | – |
| CC1CC(O)N(CCCN2CCN(CCCN3C(=S)NC(C)CC3O)CC2)C(=S)N1 (stereo not given) | 38.6 | 40 | – | – | – | – |
| CC1CC(O)N(CCCC2OCC3(CO2)COC(CCCN2C(=S)NC(C)CC2O)OC3)C(=S)N1 (stereo not given) | – | – | 0 | 0 | – | – |
| CC1=CC(C)(C)NC(=S)N1Cc1ccco1 | 15.1 | 8.5 | – | – | – | – |
| CC1(C)CC(C)(O)N(CCc2c[nH]cn2)C(=S)N1 (stereo not given) | – | 25 | 100 | 65 | 50 | 12.5 |
| CC1(C)CC(C)(O)N(CCCn2ccnc2)C(=S)N1 (stereo not given) | – | 25 | 50 | 35 | – | – |
| CC1=CC(C)(C)NC(=S)N1c1n[nH]c(N2C(=S)NC(C)(C)C=C2C)n1 | – | – | 0 | 0 | – | – |
| CC1CC(O)N(CCCN2CCCC2=O)C(=S)N1 (stereo not given) | 36.3 | 50 | – | – | – | – |
| CC1=CC(C)(C)NC(=S)N1CCCn1ccnc1 | 32.5 | 40 | – | – | – | – |
| CC1(C)CC(C)(O)N(CCCN2CCN(CCCN3C(=S)NC(C)(C)CC3(C)O)CC2)C(=S)N1 (stereo not given) | 31.6 | 10 | – | – | – | – |
| CC(C)Cc1ccc(C(C)C(=O)O)cc1 (stereo not given) [IBUPROFEN] | – | 50 | 75 | 66.8 | – | – |
